Data set [1] in a line: Half life in total cell extract of deoxynucleoside analogue-sensitive mouse L1210 cells by HPLC analysis in presence of snake venom phosphodiesterase. It counts as ADME, cell-based.
Data set [2] is described as follows: Half life in total cell extract of nucleoside analogue-resistant mouse L1210 10K cells by HPLC analysis in presence of snake venom phosphodiesterase. It counts as ADME, cell-based.
The test system of data set [3] is CCRF-CEM. Nature of the data set: Resistance ratio of IC50 for deoxynucleoside analogue-resistant human CEM/ARAC8C cells to IC50 for deoxynucleoside analogue-sensitive human CCRF-CEM cells. Format: functional. In short, it runs like this: (§1)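 RR is the 3-day MTT IC50 in the resistant line divided by the IC50 in its sensitive parental line. Significance between IC50s and RRs was tested by Student's t-test.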

Data set [4] in a line: Cytotoxicity against deoxycytidine kinase deficient and deoxynucleoside analogue-resistant human MESSA 10K cells after 3 days by MTT assay. It counts as functional, cell-based. Particulars: 72 h. In short, it runs like this:
(§2)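 Adherent lines (Messa in RPMI, MCF7 in DMEM, each with 10% FBS, L-glutamine and penicillin/streptomycin) seeded at 3000 cells/well and left 24 h at 37 °C before drugs were added over a concentration range. After 3 days at 37 °C, MTT (100 µg) was added for 2 h and the formazan dissolved in isopropanol/HCl/water for optical density.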

Data set [5] relates to L1210. Nature of the data set: Resistance ratio of IC50 for deoxynucleoside analogue-resistant mouse L1210 10K cells to IC50 for deoxynucleoside analogue-sensitive mouse L1210 cells. It counts as functional. In short, it runs like this:
as §1

The nature of data set [6]: Cytotoxicity against deoxynucleoside analogue-sensitive human MESSA cells after 3 days by MTT assay. Format: functional, cell-based. The note with it: MES-SA, 72 h. In short, it runs like this: as §2
In general terms: Formazan colour is commonly taken as a measure of viable cells.

Data set [7] is described as follows: Cytotoxicity against nucleoside transporter deficient and deoxynucleoside analogue-resistant human CEM/ARAC8C cells after 3 days by MTT assay. Format: functional, cell-based. The note with it: 72 h.
For data set [8], the system named is MCF7. Description: Cytotoxicity against deoxynucleoside analogue-resistant human MCF7 1K cells overexpressing ribonucleotide reductase after 3 days by MTT assay. It counts as functional, cell-based. Particulars: MCF7, 72 h. In short, it runs like this: as §2
The test system of data set [9] is MCF7. Description: Cytotoxicity against deoxynucleoside analogue-sensitive human MCF7 cells after 3 days by MTT assay. It counts as functional, cell-based. The note with it: MCF7, 72 h. In short, it runs like this: as §2
Data set [10] has as its system CCRF-CEM. Description: Cytotoxicity against deoxynucleoside analogue-sensitive human CCRF-CEM cells after 3 days by MTT assay. It counts as functional, cell-based. Particulars: 72 h. In short, it runs like this: (§3)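 Suspension lines (CCRF-CEM, L1210) grown in RPMI with 10% FBS, L-glutamine and penicillin/streptomycin, added at 10,000 cells/well directly to media holding graded drug concentrations. After 3 days at 37 °C, MTT (100 µg) was added for 2 h and the formazan dissolved in isopropanol/HCl/water for optical density.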

Data set [11] deals with L1210. Description: Cytotoxicity against deoxycytidine kinase deficient and nucleoside analogue-resistant mouse L1210 10K cells after 3 days by MTT assay. Format: functional, cell-based. Particulars: L1210, 72 h. The method in brief: as §3
Data set [12] deals with L1210. Description: Cytotoxicity against deoxynucleoside analogue-sensitive mouse L1210 cells after 3 days by MTT assay. Format: functional, cell-based. Particulars: L1210, 72 h. In short, it runs like this: as §3

The term half-life denotes the time needed for the level to fall by half in the phase considered. Take `Cc1cn([C@@H]2O[C@H](COP(=O)([O-])Oc3ccccc3)[C@@H](N=[N+]=[N-])[C@@H]2O)c(=O)[nH]c1=O.[Na+]`: the half-life in data set [1] and in data set [2] was 53 min in each case.
In the case of `Cc1cn([C@H]2C[C@H](O)[C@@H](COP(=O)(O)Oc3ccc([N+](=O)[O-])cc3)O2)c(=O)[nH]c1=O`, the half-life in data set [1] and in [2] was 43 min throughout.
Turning to `Nc1ccn([C@@H]2O[C@H](COP(=O)([O-])Oc3ccccc3)[C@@H](O)[C@@H]2O)c(=O)n1.[Na+]`, the half-life in data set [1] and in data set [2] was 276 min throughout.
A word on the IC50: it is the concentration needed to halve the response being measured. The low end stands for inhibition by little substance, the high end for a need for much substance. Turning to `Nc1ccn([C@@H]2O[C@H](CO)[C@@H](O)[C@@H]2O)c(=O)n1` [CYTARABINE], the results for the “Ratio IC50” value with CCRF-CEM [3] and in the data set on L1210 [5] were 100000 and 257500, respectively. Also, the IC50 in data set [4] came to 6330 µM; in data set [6] it was 1.7 µM; in data set [7], 100 µM; in the data set with MCF7 [8], 0.04 µM; in the data set with MCF7 [9], 0.004 µM; in the data set on CCRF-CEM [10], 0.001 µM. The IC50 in the data set on L1210 [11] amounted to 103 µM; in the data set with L1210 [12], 0.0004 µM.

For the origin of these results see ChEMBL document CHEMBL1152537, “Special feature of mixed phosphotriester derivatives of cytarabine” (Bioorg Med Chem, 2009).
